The source of these data is ChEMBL document CHEMBL3102739, “Synthesis and antiproliferative activity of conformationally restricted 1,2,3-triazole analogues of combretastatins in the sea urchin embryo model and against human cancer cell lines” (Bioorg Med Chem, 2014).

Experiment [1] relates to Jurkat. Briefly: Cell cycle arrest in human Jurkat cells assessed as accumulation at sub-G1 phase at 15 nM after 48 hrs by propidium iodide staining-based flow cytometric analysis (reference value: 12.2%). In kind it is functional. A general note: In flow cytometry, cells or beads pass a laser one at a time.
The subject of experiment [2] is Jurkat/A4. Briefly: Induction of apoptosis in human Jurkat/A4 cells assessed as caspase 9 activation at 150 nM after 24 to 48 hrs by Western blotting analysis. In kind it is functional, cell-based. The essentials: (§1)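 Treatment 24 or 48 h (Jurkat 15 nM, Jurkat/A4 150 nM for CA4P). Cells washed in ice-cold PBS and lysed 30 min at 4 °C in 20 mM Tris-HCl pH 7.4, 1% Triton X-100, 150 mM NaCl with protease inhibitors. Equal protein run on 12% SDS-PAGE and blotted to PVDF. Probed with monoclonal antibodies to caspase-9, caspase-2, Bcl-2 or XIAP for 2 h at room temperature, then HRP anti-mouse and ECL. β-actin used as loading control.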
On the technique in general: A western blot detects proteins with antibodies after separation by electrophoresis.

The subject of experiment [3] is Jurkat. Briefly: Induction of apoptosis in human Jurkat cells assessed as active caspase 3 expression at 15 nM after 24 hrs by FITC-conjugated flow cytometric analysis (reference value: 3.3%). In kind it is functional. Put shortly: (§2)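 Jurkat or Jurkat/A4 cells treated, then permeabilized per the manufacturer's protocol and stained with FITC-conjugated monoclonal antibody to active caspase-3. Percentage of positive cells (M1 gate) measured by flow cytometry. Untreated cells served as controls.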

For experiment [4], the system named is Jurkat. Briefly: Induction of apoptosis in human Jurkat cells assessed as active caspase 3 expression at 15 nM after 48 hrs by FITC-conjugated flow cytometric analysis (reference value: 3.3%). In kind it is functional. Put shortly: as §2
Experiment [5] has as its system Jurkat. Briefly: Induction of apoptosis in human Jurkat cells assessed as active caspase 3 expression at 15 nM by FITC-conjugated flow cytometric analysis. Format: functional, cell-based. As to conditions: TDE = time-dependent effect. Put shortly:
as §2

In experiment [6] the test system is Jurkat/A4. The experiment is described as follows: Induction of apoptosis in human Jurkat/A4 cells assessed as caspase 2 activation at 150 nM after 24 to 48 hrs by Western blotting analysis. In kind it is functional, cell-based. Put shortly:
as §1

Experiment [7] concerns Jurkat. Briefly: Induction of apoptosis in human Jurkat cells assessed as micronuclei formation after 48 hrs by May-Grunwald-Giemsa staining-based microscopic analysis. Format: functional, cell-based. Put shortly:
(§3)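 Jurkat or Jurkat/A4 cells treated 48 h, with untreated cells as control. Cells cytospun, stained by May–Grünwald–Giemsa and examined by light microscopy with a 100× objective for micronuclei, membrane-enclosed fragments with unequally segregated chromosomes, and condensed nuclei.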

Experiment [8] has as its system Jurkat. The experiment is described as follows: Cytotoxicity against human Jurkat cells assessed as cell viability after 48 hrs by trypan blue exclusion assay. Format: functional, cell-based. The essentials: (§4)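 Compound added to exponentially growing Jurkat or Jurkat/A4 cells in RPMI-1640 with 10% FCS at 37 °C. Viable cells counted directly by trypan blue exclusion after 48 h. EC50 taken by linear interpolation of survival data. Mean±SD from three independent experiments.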

Experiment [9] can be described thus: Cell cycle arrest in human Jurkat/A4 cells assessed as decrease in accumulation at G0/G1 phase at 150 nM after 24 hrs by propidium iodide staining-based flow cytometric analysis. In kind it is functional.
The nature of experiment [10]: Cell cycle arrest in human Jurkat/A4 cells assessed as increase in accumulation at G2/M phase at 150 nM after 24 hrs by propidium iodide staining-based flow cytometric analysis. In kind it is functional.
The test system of experiment [11] is Jurkat/A4. Briefly: Induction of apoptosis in human Jurkat/A4 cells assessed as micronuclei formation after 48 hrs by May-Grunwald-Giemsa staining-based microscopic analysis. In kind it is functional, cell-based. The essentials:
as §3

The subject of experiment [12] is Jurkat. Briefly: Induction of apoptosis in human Jurkat cells assessed as reduction of XIAP expression at 15 nM after 24 hrs Western blotting analysis. Format: functional, cell-based. Put shortly: as §1
Experiment [13] has as its system Jurkat. The experiment is described as follows: Induction of apoptosis in human Jurkat cells assessed as caspase 9 activation at 15 nM after 48 hrs by Western blotting analysis. In kind it is functional, cell-based. Put shortly: as §1
Experiment [14] relates to Jurkat. The experiment is described as follows: Induction of apoptosis in human Jurkat cells assessed as caspase 2 activation at 15 nM after 24 to 48 hrs by Western blotting analysis. Format: functional, cell-based. Put shortly:
as §1

Experiment [15] has as its system Jurkat/A4. Briefly: Induction of apoptosis in human Jurkat/A4 cells assessed as small cell fragments with unequally segregated chromosomes enclosed by cell membrane after 48 hrs by May-Grunwald-Giemsa staining-based microscopic analysis. Format: functional. The essentials:
as §3

For experiment [16], the system named is Jurkat/A4. The experiment is described as follows: Induction of apoptosis in human Jurkat/A4 cells assessed as reduction of XIAP expression at 150 nM after 24 hrs Western blotting analysis. In kind it is functional, cell-based. The essentials:
as §1

The test system of experiment [17] is Jurkat. The experiment is described as follows: Induction of apoptosis in human Jurkat cells assessed as Bcl-2 expression at 15 nM after 24 to 48 hrs Western blotting analysis. Format: functional, cell-based. Put shortly:
as §1

Experiment [18] in a line: Cytotoxicity against human Jurkat/A4 cells assessed as cell death at 1 uM after 48 hrs by trypan blue exclusion assay relative to control. Format: functional. Put shortly:
as §4

In experiment [19] the test system is Jurkat. The experiment is described as follows: Cell cycle arrest in human Jurkat cells assessed as decrease in accumulation at G0/G1 phase at 15 nM after 24 hrs by propidium iodide staining-based flow cytometric analysis. In kind it is functional.
In experiment [20] the test system is Jurkat. Briefly: Induction of apoptosis in human Jurkat cells assessed as small cell fragments with unequally segregated chromosomes enclosed by cell membrane after 48 hrs by May-Grunwald-Giemsa staining-based microscopic analysis. In kind it is functional. Put shortly:
as §3

Experiment [21] relates to Jurkat. Briefly: Cell cycle arrest in human Jurkat cells assessed as increase in accumulation at G2/M phase at 15 nM after 24 hrs by propidium iodide staining-based flow cytometric analysis. Format: functional.
Experiment [22] in a line: Induction of apoptosis in human Jurkat/A4 cells assessed as active caspase 3 expression at 150 nM after 48 hrs by FITC-conjugated flow cytometric analysis (reference value: 1.1%). Format: functional. Put shortly:
as §2

Experiment [23] in a line: Cell cycle arrest in human Jurkat/A4 cells assessed as accumulation at sub-G1 phase at 150 nM after 48 hrs by propidium iodide staining-based flow cytometric analysis (reference value: 17.1%). Format: functional.
Experiment [24] relates to Jurkat/A4. The experiment is described as follows: Induction of apoptosis in human Jurkat/A4 cells assessed as Bcl-2 expression at 150 nM after 24 to 48 hrs Western blotting analysis. Format: functional, cell-based. The essentials:
as §1

A short description of experiment [25]: Induction of apoptosis in human Jurkat/A4 cells assessed as active caspase 3 expression at 150 nM after 24 hrs by FITC-conjugated flow cytometric analysis (reference value: 1.1%). In kind it is functional. Put shortly:
as §2

Experiment [26] relates to Paracentrotus lividus. Briefly: Antimitotic activity against sea urchin embryo free-swimming blastula model assessed as embryo spinning compound treated at 8 to 10 hrs post-fertilization measured after 0.25 to 20 hrs. In kind it is functional, Blastula stage.
Experiment [27] in a line: Cytotoxicity against human SH-SY5Y cells assessed as cell viability after 48 hrs. In kind it is functional, cell-based.
Experiment [28] has as its system Paracentrotus lividus. The experiment is described as follows: Antimitotic activity against sea urchin embryo model assessed as cleavage arrest of fertilized egg compound treated at 8 to 20 mins post-fertilization and 45 to 55 mins prior to first mitotic cycle completion measured 2.5 to 5.5 hrs post-fertilization. In kind it is functional. Put shortly: (§5)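 Fertilized eggs are exposed 8–20 min after fertilization to 2-fold decreasing concentrations. Stocks are 10 mM in DMSO, then diluted 10-fold in 95% EtOH; final DMSO is at most 0.05% and EtOH at most 1%. Embryos are kept as a monolayer, up to 2000 embryos/mL, in filtered seawater at room temperature. The value is the threshold concentration giving cleavage alteration, embryo death before hatching or full mitotic arrest. Duplicates were run.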

Experiment [29] has as its system Paracentrotus lividus. Briefly: Antimitotic activity against sea urchin embryo model assessed as cleavage alteration of fertilized egg compound treated at 8 to 20 mins post-fertilization and 45 to 55 mins prior to first mitotic cycle completion measured 2.5 to 5.5 hrs post-fertilization. Format: functional. The essentials: as §5

Active and inactive are the calls of the source. A value given as a limit tells only on which side of the number the result lay.

As usually defined, the EC50 is the concentration at which the effect is half-maximal. For `COc1ccc(/C=C\c2cc(OC)c(OC)c(OC)c2)cc1OP(=O)([O-])[O-].[Na+].[Na+]` [FOSBRETABULIN DISODIUM], the Activity in the experiment on Jurkat [1] is 39.5%; in the experiment on Jurkat [3], 15%; in the experiment with Jurkat [4], 31.6%; with Jurkat [5], “tde”; in [18] it was less than 20%; in experiment [22], 1.6%. The figures for the Activity in experiment [23] and in [25] were 24.3% and 2.2%, respectively. The result with Jurkat/A4 [2], with Jurkat/A4 [6], with Jurkat/A4 [16], in the experiment with Jurkat [17] and in the experiment with Jurkat/A4 [24] was inactive. The outcome (with Jurkat [7]; in experiment [9]; in experiment [10]; in the experiment on Jurkat/A4 [11]; in the experiment on Jurkat [12]; with Jurkat [13]) was Active. The result in the experiment with Jurkat [14], in the experiment with Jurkat/A4 [15], in the experiment with Jurkat [19], with Jurkat [20] and in the experiment on Jurkat [21] was Active. For the same compound, the EC50 in the experiment on Jurkat [8] was found to be 15 nM.

For orientation: IC50 means the concentration that gives 50% inhibition. For `COc1ccc(-n2nncc2-c2cc(OC)c(OC)c(OC)c2)cc1`, the EC was greater than 4 µM in the experiment on Paracentrotus lividus [26], 4 µM in the experiment on Paracentrotus lividus [28] and 1 µM in the experiment on Paracentrotus lividus [29]. The half-inhibitory concentration (IC50) in experiment [27] is greater than 1000 nM.
